Laboratory results from ChEMBL document CHEMBL2157922, “Synthesis and antifungal activity of diverse C-2 pyridinyl and pyridinylvinyl substituted quinolines” (2012).
Converted amounts (≈) assume the structure as drawn. Blank lines part the entries; values can stand above or below the compound they belong to.

Legend:
Candida parapsilosis = assay: Antifungal activity against Candida parapsilosis CCC 124 after 48 hrs by broth microdilution technique; assay type: functional; conditions: Lodderomyces parapsilosis, CCC 124, 48 h
Cryptococcus neoformans [1] = assay: Antifungal activity against Cryptococcus neoformans ATCC 32264 at 31.2 ug/ml after 48 hrs; assay type: functional; conditions: ATCC 32264, 48 h
Outline: (§1)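 C. neoformans was tested by 96-well RPMI-1640 microdilution, with DMSO-matched growth and sterility control wells. Plates were incubated 48 h at 30 °C in a moist, dark chamber and read at OD405. % inhibition = 100 − (CTW − SCW)/(GCW − SCW), in duplicate. For the clinical isolates, MIC80 and MIC50 are the lowest concentrations giving 80% and 50% inhibition.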

Candida albicans [2] = assay: Antifungal activity against Candida albicans CCC 129 after 48 hrs by broth microdilution technique; assay type: functional; conditions: CCC 129, 48 h
Candida albicans [3] = assay: Antifungal activity against Candida albicans CCC 125 after 48 hrs by broth microdilution technique; assay type: functional; conditions: CCC 125, 48 h
Candida albicans [4] = assay: Antifungal activity against Candida albicans CCC 128 after 48 hrs by broth microdilution technique; assay type: functional; conditions: CCC 128, 48 h
Aspergillus niger = assay: Antifungal activity against Aspergillus niger ATCC 9029 after 48 hrs by broth microdilution technique; assay type: functional; conditions: ATCC 9029, 48 h
Outline: (§2)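 Moulds and dermatophytes were run by CLSI broth microdilution in MOPS-buffered RPMI-1640 at pH 7.0. Aspergillus was incubated at 30 °C and dermatophytes at 28–30 °C, in a moist, dark chamber. MIC100, the lowest concentration with no visible growth, was read visually at a time set by growth of the control fungus.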

Cryptococcus neoformans [5] = assay: Antifungal activity against Cryptococcus neoformans IM 00319 after 48 hrs by broth microdilution technique; assay type: functional; conditions: IM 00319, 48 h; outline: as §1
Candida albicans [6] = assay: Antifungal activity against Candida albicans CCC 127 after 48 hrs by broth microdilution technique; assay type: functional; conditions: CCC 127, 48 h
Candida albicans [7] = assay: Antifungal activity against Candida albicans ATCC 10231 after 48 hrs by broth microdilution technique; assay type: functional; conditions: ATCC 10231, 48 h
Outline: (§3)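 Yeasts were tested by CLSI broth microdilution in RPMI-1640 buffered to pH 7.0 with MOPS, with compound from 250 down to 0.98 in DMSO stocks. Trays were held at 30 °C in a moist, dark chamber. MIC100, the lowest concentration giving total visual inhibition against the growth control, was read by eye at 48 h.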

[8] = tested on: Trichophyton mentagrophytes; assay: Antifungal activity against Trichophyton mentagrophytes ATCC 9972 after 48 hrs by broth microdilution technique; assay type: functional; conditions: ATCC 9972, 48 h; outline: as §2
Candida tropicalis = assay: Antifungal activity against Candida tropicalis CCC 131 after 48 hrs by broth microdilution technique; assay type: functional; conditions: CCC 131, 48 h
Cryptococcus neoformans [9] = assay: Antifungal activity against Cryptococcus neoformans IM 983036 after 48 hrs by broth microdilution technique; assay type: functional; conditions: IM 983036, 48 h; outline: as §1
Aspergillus flavus = assay: Antifungal activity against Aspergillus flavus ATCC 9170 after 48 hrs by broth microdilution technique; assay type: functional; conditions: ATCC 9170, 48 h; outline: as §2
Candida albicans [10] = assay: Antifungal activity against Candida albicans CCC 130 after 24 hrs by broth microdilution technique; conditions: CCC 130, 24 h
Saccharomyces cerevisiae = assay: Antifungal activity against Saccharomyces cerevisiae ATCC 9763 after 48 hrs by broth microdilution technique; assay type: functional; conditions: ATCC 9763, 48 h; outline: as §3
Candida albicans [11] = assay: Antifungal activity against Candida albicans CCC 126 after 48 hrs by broth microdilution technique; assay type: functional; conditions: CCC 126, 48 h
Trichophyton rubrum = assay: Antifungal activity against Trichophyton rubrum CCC 113 after 48 hrs by broth microdilution technique; assay type: functional; conditions: CCC 113, 48 h
Cryptococcus neoformans [12] = assay: Antifungal activity against Cryptococcus neoformans IM 983040 after 48 hrs by broth microdilution technique; assay type: functional; conditions: IM 983040, 48 h; outline: as §1
Cryptococcus neoformans [13] = assay: Antifungal activity against Cryptococcus neoformans ATCC 32264 after 48 hrs by broth microdilution technique; assay type: functional; conditions: ATCC 32264, 48 h; outline: as §3
Aspergillus fumigatus = assay: Antifungal activity against Aspergillus fumigatus ATCC 26934 after 48 hrs by broth microdilution technique; assay type: functional; conditions: ATCC 26934, 48 h; outline: as §2
Cryptococcus neoformans [14] = assay: Antifungal activity against Cryptococcus neoformans IM 972724 after 48 hrs by broth microdilution technique; assay type: functional; conditions: IM 972724, 48 h; outline: as §1
Pichia kudriavzevii = assay: Antifungal activity against Candida krusei CCC 117 after 48 hrs by broth microdilution technique; assay type: functional; conditions: CCC 117, 48 h
Candida albicans [15] = assay: Antifungal activity against Candida albicans CCC 130 after 48 hrs by broth microdilution technique; assay type: functional; conditions: CCC 130, 48 h
Nakaseomyces glabratus = assay: Antifungal activity against Candida glabrata CCC 115 after 48 hrs by broth microdilution technique; assay type: functional; conditions: CCC 115, 48 h
Cryptococcus neoformans [16] = assay: Antifungal activity against Cryptococcus neoformans IM 042074 after 48 hrs by broth microdilution technique; assay type: functional; conditions: IM 042074, 48 h; outline: as §1
Cryptococcus neoformans [17] = assay: Antifungal activity against Cryptococcus neoformans IM 972751 after 48 hrs by broth microdilution technique; assay type: functional; conditions: IM 972751, 48 h; outline: as §1
Nannizzia gypsea = assay: Antifungal activity against Microsporum gypseum CCC 115 after 48 hrs by broth microdilution technique; assay type: functional; conditions: CCC 115, 48 h; outline: as §2

SMILES: Clc1ccc2nc(-c3cccnc3)ccc2c1
MIC (Aspergillus niger): > 250 µg/mL
MIC (Candida albicans [7]): > 250 µg/mL
MFC [8]: 125 µg/mL (≈ 519 µM)
MIC [8]: 31 µg/mL (≈ 129 µM)
MIC (Aspergillus flavus): > 250 µg/mL
MIC (Saccharomyces cerevisiae): > 250 µg/mL
MFC (Trichophyton rubrum): 125 µg/mL (≈ 519 µM)
MIC (Trichophyton rubrum): 31 µg/mL (≈ 129 µM)
MFC (Cryptococcus neoformans [13]): 125 µg/mL (≈ 519 µM)
MIC (Cryptococcus neoformans [13]): 62 µg/mL (≈ 258 µM)
MIC (Aspergillus fumigatus): > 250 µg/mL
MFC (Nannizzia gypsea): 125 µg/mL (≈ 519 µM)
MIC (Nannizzia gypsea): 31 µg/mL (≈ 129 µM)

SMILES: CC(=O)N1CCN(c2ccc(OCC3COC(Cn4ccnc4)(c4ccc(Cl)cc4Cl)O3)cc2)CC1 (stereo not drawn) [KETOCONAZOLE]
MIC (Aspergillus niger): 0.25 µg/mL (≈ 0.47 µM)
MIC (Candida albicans [7]): 0.49 µg/mL (≈ 0.922 µM)
MIC [8]: 0.03 µg/mL (≈ 0.0565 µM)
MIC (Aspergillus flavus): 0.12 µg/mL (≈ 0.226 µM)
MIC (Saccharomyces cerevisiae): 0.49 µg/mL (≈ 0.922 µM)
MIC (Trichophyton rubrum): 0.03 µg/mL (≈ 0.0565 µM)
MIC (Cryptococcus neoformans [13]): 0.25 µg/mL (≈ 0.47 µM)
MIC (Aspergillus fumigatus): 0.49 µg/mL (≈ 0.922 µM)
MIC (Nannizzia gypsea): 0.06 µg/mL (≈ 0.113 µM)

SMILES: Clc1ccc2nc(-c3ccncc3)ccc2c1
MIC (Aspergillus niger): > 250 µg/mL
MIC (Candida albicans [7]): > 250 µg/mL
MFC [8]: 125 µg/mL (≈ 519 µM)
MIC [8]: 125 µg/mL (≈ 519 µM)
MIC (Aspergillus flavus): > 250 µg/mL
MIC (Saccharomyces cerevisiae): > 250 µg/mL
MFC (Trichophyton rubrum): 125 µg/mL (≈ 519 µM)
MIC (Trichophyton rubrum): 125 µg/mL (≈ 519 µM)
MFC (Cryptococcus neoformans [13]): 250 µg/mL (≈ 1040 µM)
MIC (Cryptococcus neoformans [13]): 125 µg/mL (≈ 519 µM)
MIC (Aspergillus fumigatus): > 250 µg/mL
MFC (Nannizzia gypsea): 125 µg/mL (≈ 519 µM)
MIC (Nannizzia gypsea): 125 µg/mL (≈ 519 µM)

Continued by falling MIC (Aspergillus niger), values first:

MIC50 (Candida parapsilosis): 7.8 µg/mL (≈ 35.4 µM)
MIC80 (Candida parapsilosis): 31.2 µg/mL (≈ 142 µM)
MIC50 (Candida albicans [2]): 62.5 µg/mL (≈ 284 µM)
MIC80 (Candida albicans [2]): 125 µg/mL (≈ 567 µM)
MIC50 (Candida albicans [3]): 31.2 µg/mL (≈ 142 µM)
MIC80 (Candida albicans [3]): 125 µg/mL (≈ 567 µM)
MIC50 (Candida albicans [4]): 31.2 µg/mL (≈ 142 µM)
MIC80 (Candida albicans [4]): 125 µg/mL (≈ 567 µM)
MIC (Aspergillus niger): 125 µg/mL (≈ 567 µM)
MIC50 (Cryptococcus neoformans [5]): 15.6 µg/mL (≈ 70.8 µM)
MIC80 (Cryptococcus neoformans [5]): 31.2 µg/mL (≈ 142 µM)
MIC50 (Candida albicans [6]): 31.2 µg/mL (≈ 142 µM)
MIC80 (Candida albicans [6]): 125 µg/mL (≈ 567 µM)
MIC (Candida albicans [7]): 125 µg/mL (≈ 567 µM)
MIC50 (Candida albicans [7]): 15.6 µg/mL (≈ 70.8 µM)
MIC80 (Candida albicans [7]): 31.2 µg/mL (≈ 142 µM)
MIC [8]: 62 µg/mL (≈ 281 µM)
MIC50 (Candida tropicalis): 15.6 µg/mL (≈ 70.8 µM)
MIC80 (Candida tropicalis): 125 µg/mL (≈ 567 µM)
MIC50 (Cryptococcus neoformans [9]): 31.2 µg/mL (≈ 142 µM)
MIC80 (Cryptococcus neoformans [9]): 62.5 µg/mL (≈ 284 µM)
MIC (Aspergillus flavus): 62 µg/mL (≈ 281 µM)
MIC50 (Candida albicans [10]): 62.5 µg/mL (≈ 284 µM)
MIC (Saccharomyces cerevisiae): 62 µg/mL (≈ 281 µM)
MIC50 (Candida albicans [11]): 31.2 µg/mL (≈ 142 µM)
MIC80 (Candida albicans [11]): 62.5 µg/mL (≈ 284 µM)
MIC (Trichophyton rubrum): 62 µg/mL (≈ 281 µM)
MIC50 (Cryptococcus neoformans [12]): 7.8 µg/mL (≈ 35.4 µM)
MIC80 (Cryptococcus neoformans [12]): 31.2 µg/mL (≈ 142 µM)
MIC (Cryptococcus neoformans [13]): 62 µg/mL (≈ 281 µM)
MIC50 (Cryptococcus neoformans [13]): 7.8 µg/mL (≈ 35.4 µM)
MIC80 (Cryptococcus neoformans [13]): 31.2 µg/mL (≈ 142 µM)
MIC (Aspergillus fumigatus): 62 µg/mL (≈ 281 µM)
MIC50 (Cryptococcus neoformans [14]): 15.6 µg/mL (≈ 70.8 µM)
MIC80 (Cryptococcus neoformans [14]): 31.2 µg/mL (≈ 142 µM)
MIC50 (Pichia kudriavzevii): 31.2 µg/mL (≈ 142 µM)
MIC80 (Pichia kudriavzevii): 62.5 µg/mL (≈ 284 µM)
MIC80 (Candida albicans [15]): 125 µg/mL (≈ 567 µM)
MIC50 (Nakaseomyces glabratus): 7.8 µg/mL (≈ 35.4 µM)
MIC80 (Nakaseomyces glabratus): 15.6 µg/mL (≈ 70.8 µM)
MIC50 (Cryptococcus neoformans [16]): 15.6 µg/mL (≈ 70.8 µM)
MIC80 (Cryptococcus neoformans [16]): 31.2 µg/mL (≈ 142 µM)
MIC50 (Cryptococcus neoformans [17]): 7.8 µg/mL (≈ 35.4 µM)
MIC80 (Cryptococcus neoformans [17]): 31.2 µg/mL (≈ 142 µM)
MIC (Nannizzia gypsea): 62 µg/mL (≈ 281 µM)
SMILES: Cc1ccc2nc(-c3ccncc3)ccc2c1
inhibition at 31.2 µg/mL (Cryptococcus neoformans [1]): 80%
MFC (Aspergillus niger): 250 µg/mL (≈ 1130 µM)
MFC (Candida albicans [7]): 250 µg/mL (≈ 1130 µM)
MFC [8]: 62 µg/mL (≈ 281 µM)
MFC (Aspergillus flavus): 125 µg/mL (≈ 567 µM)
MFC (Saccharomyces cerevisiae): 125 µg/mL (≈ 567 µM)
MFC (Trichophyton rubrum): 62 µg/mL (≈ 281 µM)
MFC (Cryptococcus neoformans [13]): 125 µg/mL (≈ 567 µM)
MFC (Aspergillus fumigatus): 125 µg/mL (≈ 567 µM)
MFC (Nannizzia gypsea): 62 µg/mL (≈ 281 µM)

MIC (Aspergillus niger): 125 µg/mL (≈ 538 µM)
MIC (Candida albicans [7]): 250 µg/mL (≈ 1080 µM)
MIC [8]: 62 µg/mL (≈ 267 µM)
MIC (Aspergillus flavus): 125 µg/mL (≈ 538 µM)
MIC (Saccharomyces cerevisiae): 250 µg/mL (≈ 1080 µM)
MIC (Trichophyton rubrum): 62 µg/mL (≈ 267 µM)
MIC (Cryptococcus neoformans [13]): 125 µg/mL (≈ 538 µM)
MIC (Aspergillus fumigatus): 125 µg/mL (≈ 538 µM)
MIC (Nannizzia gypsea): 62 µg/mL (≈ 267 µM)
SMILES: C(=C\c1ccc2ccccc2n1)/c1cccnc1
MFC (Aspergillus niger): > 250 µg/mL
MFC (Candida albicans [7]): > 250 µg/mL
MFC [8]: 250 µg/mL (≈ 1080 µM)
MFC (Aspergillus flavus): > 250 µg/mL
MFC (Saccharomyces cerevisiae): > 250 µg/mL
MFC (Trichophyton rubrum): 250 µg/mL (≈ 1080 µM)
MFC (Cryptococcus neoformans [13]): 250 µg/mL (≈ 1080 µM)
MFC (Aspergillus fumigatus): > 250 µg/mL
MFC (Nannizzia gypsea): 250 µg/mL (≈ 1080 µM)
